Source: ChEMBL document CHEMBL4014334, “BET Bromodomain Inhibitors with One-Step Synthesis Discovered from Virtual Screen” (J Med Chem, 2017)
Calls of active or inactive are those of the source. The calls are words filed in the database; no cut-off is given here.

Tests used:
[1] = target: T1, Bromodomain testis-specific protein (Homo sapiens, UniProt Q58F21); experiment: Inhibition of BI-BODIPY binding to BRDT bromodomain 1 (29 to 134 residues) (unknown origin) expressed in Escherichia coli BL21(DE3) by fluorescence anisotropy assay
[2] = target: T1, Bromodomain testis-specific protein; experiment: Binding affinity to BRDT bromodomain 1 (29 to 134 residues)(unknown origin) expressed in Escherichia coli BL21(DE3) assessed as change in melting temperature at 150 uM at 25 to 75 degC after 5 mins by SYPRO orange dye based differential scanning fluorimetric analysis
Summary of the method: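 DSF with 10 μM BrdT(1) in 50 mM HEPES pH 7.5, 100 mM NaCl, with 5x SYPRO Orange. The 8-point dose range is 1250–9 μM at 2.5% DMSO, run in duplicate. After 5 min at 25 °C, samples are heated from 25 to 75 °C in 0.2 °C steps. Tm is the peak of the negative first derivative. ΔTm is taken against the DMSO control. Plates with Z' below 0.5 are excluded.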

[3] = target: T2, Bromodomain-containing protein 4 (Homo sapiens, UniProt O60885); experiment: Inhibition of BI-BODIPY binding to BRD4 bromodomain 1 (42 to 168 residues)(unknown origin) expressed in Escherichia coli BL21(DE3) by fluorescence anisotropy assay
Summary of the method: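 Competition fluorescence anisotropy in 50 mM Tris, 100 mM NaCl, pH 7.4, 4 mM CHAPS, 0.5% DMSO; BrdT also contains 3 mM DTT. Tracer BI-BODIPY is at 0.025 μM. Protein is set at the level giving 80% tracer bound. Ex 485/em 535. A four-parameter IC50 is converted to Ki by a Cheng-Prusoff variant, from ≥3 independent experiments.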

MM1.S = experiment: Cytotoxicity against human MM1S cells assessed as reduction in cell viability after 72 hrs by MTT assay; assay type: functional, cell-based
[4] = target: T2, Bromodomain-containing protein 4; experiment: Binding affinity to 5FW-labeled BRD4 bromodomain 1 (unknown origin) expressed in Escherichia coli BL21(DE3) by PrOF NMR spectroscopic analysis
Summary of the method: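 BrdT samples also contain 3 mM DTT. Spectra recorded with compound present and absent at 500 MHz, 90° flip angle, 0.7 s relaxation delay, 0.1 s acquisition, 500 transients. The read-out is broadening or shift of the binding-pocket Trp resonance.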

[5] = target: T2, Bromodomain-containing protein 4; experiment: Inhibition of BI-BODIPY binding to BRD4 bromodomain 1 (42 to 168 residues)(unknown origin) expressed in Escherichia coli BL21(DE3) up to 1000 uM by fluorescence polarization assay
[6] = target: T1, Bromodomain testis-specific protein; experiment: Inhibition of BI-BODIPY binding to BRDT bromodomain 1 (29 to 134 residues) (unknown origin) expressed in Escherichia coli BL21(DE3) up to 1000 uM by fluorescence polarization assay

For `COc1ccc(C2C3=C(COC3=O)Nc3c2c(=O)[nH]c(=O)n3C)cc1` (centres undefined), the Ki [1] was greater than 40 µM and the ΔTm [2] was -0.35 °C.
Work on `CCn1c2c(c(=O)[nH]c1=O)C(c1ccc(C)cc1)C1=C(CCC1=O)N2` (centres undefined) yielded a Ki [3] of 10 µM, a Ki [1] of 23 µM and a ΔTm [2] of 0.06 °C.
With `CCCn1c2c(c(=O)[nH]c1=O)C(c1ccccc1)C1=C(COC1=O)N2` (centres undefined) the Ki [3] was 1.2 µM, the Ki [1] was 2.4 µM and the ΔTm [2] was 0.14 °C.
`COc1ccc(C2C3=C(COC3=O)Nc3c2c(=O)n(C)c(=O)n3C)cc1` (centres undefined) showed a Ki [1] greater than 40 µM and a ΔTm [2] of -0.48 °C.
`O=c1[nH]c(=O)c2c([nH]1)[nH]/c(=N/CCO)n2Cc1cccc2ccccc12` gave an IC50 [1] of 87 µM.
With `Cn1c2c(c(=O)[nH]c1=O)C(c1ccccc1)C1=C(COC1=O)N2` (centres undefined) the Ki [1] was greater than 40 µM and the ΔTm [2] was -1.1 °C.
`Cc1ccc(C2C3=C(COC3=O)Nc3c2c(=O)n(C)c(=O)n3C)cc1` (centres undefined) was tested, and the Ki [1] was greater than 40 µM and the ΔTm [2] was -0.46 °C.
`CCn1c2c(c(=O)n(C)c1=O)C(c1ccc(C)cc1)C1=C(COC1=O)N2` (centres undefined) was tested, and the Ki [3] was greater than 40 µM and the Ki [1] was greater than 40 µM.
For `CCn1c2c(c(=O)[nH]c1=O)C(c1ccc(C)cc1)C1=C(CN(Cc3ccccc3)C1=O)N2` (centres undefined), the IC50 [3] was 0.24 µM, the Ki [3] was 0.19 µM and the IC50 (MM1.S) was 2.1 µM. For the same compound, the IC50 [1] was 0.55 µM and the Ki [1] was 0.23 µM.
In the case of `Cc1ccc(C2C3=C(COC3=O)Nc3c2c(=O)[nH]c(=O)n3C2CC2)cc1` (centres undefined), the Ki [3] is reported as greater than 40 µM, the Ki [1] is reported as greater than 40 µM and the ΔTm [2] is reported as 0.06 °C.
Work on `CCn1c2c(c(=O)[nH]c1=O)C(c1ccc(Cl)cc1)C1=C(COC1=O)N2` (centres undefined) yielded a Ki [3] of 0.3 µM, a Ki [1] of 1.1 µM and a ΔTm [2] of 1.4 °C.
In the case of `O=C1COC(=O)C1`, the Activity [4] is reported as “inactive”.
In the case of `CCn1c2c(c(=O)[nH]c1=O)C(c1ccc(C)cc1)C(C(=O)OC)=C(C)N2` (centres undefined), the inhibition [5] is reported as “inactive” and the inhibition [6] is reported as “inactive”.
For `CCCN1C(=O)c2c[nH]c(C)c2C1c1cc(OC)ccc1OC` (centres undefined), the IC50 [1] was 67 µM.
Work on `O=c1[nH]c(=O)n(CC2CCCO2)c2nccc(-c3ccco3)c12` (centres undefined) yielded an IC50 [1] of 130 µM.
`CN1C(=O)CC/N=C(/c2ccc(Cl)cc2)c2cc(Cl)ccc21` gave an IC50 [1] of 220 µM.
